We go through 20 compounds from ChEMBL document CHEMBL3286263, “Bazedoxifene-scaffold-based mimetics of solomonsterols A and B as novel pregnane X receptor antagonists” (J Med Chem, 2014).

Each structure is given as a SMILES string. Activity calls are given as the source filed them. The calls are words filed in the database; no cut-off is given here.

The target in series [1] is T1, Nuclear receptor subfamily 1 group I member 2 (Homo sapiens, UniProt O75469).
T1 sequence (O75469 whole entry): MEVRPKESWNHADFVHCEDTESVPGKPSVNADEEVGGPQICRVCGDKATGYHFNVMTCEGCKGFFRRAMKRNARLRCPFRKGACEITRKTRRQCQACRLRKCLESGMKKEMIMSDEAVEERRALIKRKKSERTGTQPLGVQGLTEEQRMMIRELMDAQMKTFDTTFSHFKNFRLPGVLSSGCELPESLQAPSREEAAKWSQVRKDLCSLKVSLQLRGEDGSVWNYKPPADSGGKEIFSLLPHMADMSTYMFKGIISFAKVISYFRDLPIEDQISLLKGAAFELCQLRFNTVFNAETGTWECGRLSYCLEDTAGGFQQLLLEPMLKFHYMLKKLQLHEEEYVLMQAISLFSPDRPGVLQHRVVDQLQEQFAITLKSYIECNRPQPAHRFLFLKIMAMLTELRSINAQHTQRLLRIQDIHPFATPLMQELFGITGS
The experiment in a line: Agonist activity at human PXR transfected in human HepG2 cells co-transfected with pSG5-RXR/pCMV-beta-galactosidase/p(CYP3A4)-TK-Luc at 10 uM after 18 hrs by luciferase reporter gene assay. It counts as cell-based. Particulars: hepg2, 18 h. The gist of the method: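 HepG2 seeded 5x10^4 cells/well in MEM/10% FBS, transfected (Fugene HD) with pSG5hPXR, pSG5-RXR, pCMV-β-galactosidase and PXRE luciferase reporter. At 24 h post-transfection, treated 18 h with compounds at 10 µM; rifaximin and solomonsterol A (10 µM) as reference agonists. Lysate luciferase read, normalised to β-galactosidase activity.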
On the technique in general: Reporter assays use an easily measured gene product as a stand-in for the process of interest.

In series [2] the target is T1, Nuclear receptor subfamily 1 group I member 2. The experiment in a line: Antagonist activity at human PXR transfected in human HepG2 cells co-transfected with pSG5-RXR/pCMV-beta-galactosidase/p(CYP3A4)-TK-Luc assessed as inhibition of rifaximin-induced transactivation at 50 uM after 18 hrs by luciferase reporter gene assay. It counts as cell-based. Particulars: hepg2, 18 h. An outline of the steps: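 HepG2 transiently transfected with hPXR, RXR, β-galactosidase and PXRE-luciferase vectors; 24 h later exposed 18 h to rifaximin 10 µM plus compound at 50 µM. Luciferase in lysate measured and divided by β-galactosidase activity to correct for transfection efficiency.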

The subject of series [3] is HepG2. The experiment in a line: Cytotoxicity against human HepG2 cells transfected with pSG5-PXR/pSG5-RXR/pCMV-beta-galactosidase/p(CYP3A4)-TK-Luc at 50 uM. Format: ADME, cell-based. Particulars: hepg2, 50 µM. The gist of the method:
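Transfected HepG2 cells given rifaximin 10 µM plus compound at 50 µM for 18 h; cytotoxicity judged by morphological analysis.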

The target in series [4] is T1, Nuclear receptor subfamily 1 group I member 2. The experiment in a line: Antagonist activity at PXR (unknown origin) transfected in human HepG2 cells assessed as inhibition of rifampicin-induced reporter gene transcription. Format: cell-based.
Series [5] concerns HepG2. The experiment in a line: Downregulation of PXR mRNA expression in rifaximin-treated human HepG2 cells at 50 uM after 18 hrs by real time-PCR analysis. It counts as functional, cell-based. The gist of the method:
(§1)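 HepG2 seeded 5x10^5 cells/well, grown to about 70% confluence, serum-starved 24 h, then treated 18 h with rifaximin 10 µM alone or with compound at 50 µM. PXR and CYP3A4 mRNA by real-time PCR in triplicate (40 cycles), normalised to GAPDH, 2^-ΔΔCt relative to untreated cells; mean of two experiments.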

The target of series [6] is T1, Nuclear receptor subfamily 1 group I member 2. The experiment in a line: Antagonist activity at PXR in human HepG2 cells assessed as inhibition of rifaximin-induced CYP3A4 mRNA expression at 50 uM after 18 hrs by real time-PCR analysis. Format: cell-based. Particulars: hepg2, 18 h. An outline of the steps:
as §1

The target is the same in series [7]. The experiment in a line: Antagonist activity at human PXR transfected in human HepG2 cells co-transfected with pSG5-RXR/pCMV-beta-galactosidase/p(CYP3A4)-TK-Luc assessed as inhibition of rifaximin-induced transactivation after 18 hrs by luciferase reporter gene assay. Format: cell-based. Particulars: for inhibition (INH): human, hepg2, 18 h. An outline of the steps: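 PXR/RXR/β-gal/PXRE-luciferase-transfected HepG2 cells, 24 h post-transfection, co-treated 18 h with 10 µM rifaximin and compound at 10, 25 and 50 µM. β-galactosidase-normalised luciferase signal used to fit concentration-response curves for IC50.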

Series [8] shares this target. The experiment in a line: Antagonist activity at human PXR transfected in African green monkey CV1 cells assessed as inhibition of SR12813-induced transactivation after 24 hrs by luciferase reporter gene assay. It counts as cell-based, CV-1.

For `Cc1c(-c2ccc(OS(=O)(=O)[O-])c(OS(=O)(=O)[O-])c2)[nH]c2ccc(OS(=O)(=O)[O-])cc12.[Na+].[Na+].[Na+]`, the Activity result in series [1] is given as “Not Active”. Besides, the “inhibition (INH)” value in series [2] is reported as “Not Active”.

Take `COc1ccc2[nH]c(-c3ccc(OC)c(OC)c3)c(C)c2c1`: in series [2], the “inhibition (INH)” value is reported as “Active”. Also, the Activity result with HepG2 [3] was “Non-toxic”.

On to `Cc1c(-c2ccc(OS(=O)(=O)[O-])cc2)[nH]c2ccc(OCCOS(=O)(=O)[O-])cc12.[Na+].[Na+]`, for which, in series [1], the Activity entry was “Not Active”. In series [2], the “inhibition (INH)” value is listed as “Not Active”.

In the case of `Cc1c(-c2ccc(O)cc2)[nH]c2ccc(O)cc12`, the Activity entry in series [1] is listed as “Not Active”. Further, the “inhibition (INH)” value in series [2] is on record as “Active”.

In the case of `Cc1ccc(SC(=O)c2c(C)noc2-c2cc(C)on2)cc1`, the IC50 – broadly, the concentration that inhibits the measured activity by half – in series [4] was 850 nM.

For the compound `Cc1c(-c2ccc(O)c(O)c2)[nH]c2ccc(OCCO)cc12`, in series [1], the Activity entry was “Not Active”. Also, the “inhibition (INH)” value in series [2] was “Active”.

As to `Cc1c(-c2ccc(OS(=O)(=O)[O-])cc2)[nH]c2ccc(OS(=O)(=O)[O-])cc12.[Na+].[Na+]`, in series [1], the Activity result is on record as “Not Active”. Moreover, the “inhibition (INH)” value in series [2] is given as “Not Active”.

With `Cc1c(-c2ccc(O)c(O)c2)[nH]c2ccc(O)cc12`, the result in the series on HepG2 [5] was Active. Further, the “inhibition (INH)” value in series [6] is listed as “Active”; in series [2] it was “Active”; in series [7], “Dose-dependent effect”. Further, in series [1], the Activity entry was “Not Active”. Further, the IC50 in series [7] is 11 µM.

As for `Cc1c(-c2ccc(O)c(O)c2)n(C)c2ccc(O)cc12`, in series [2], the “inhibition (INH)” value is reported as “Active”. The Activity result in the series with HepG2 [3] was “Toxic”.

`Cc1c(-c2ccc(O)c(O)c2)n(Cc2ccccc2)c2ccc(O)cc12`: in series [2], the “inhibition (INH)” value was “Active”. Further, the Activity result with HepG2 [3] is “Toxic”.

On to `C[C@H](CCCOS(=O)(=O)[O-])[C@H]1CC[C@H]2[C@@H]3CC[C@H]4C[C@H](OS(=O)(=O)[O-])[C@@H](OS(=O)(=O)[O-])C[C@]4(C)[C@H]3CC[C@]12C.[Na+].[Na+].[Na+]` [SOLOMONSTEROL A], for which the outcome in series [1] was Active.

On to `Cc1c(-c2ccc(O)c(O)c2)[nH]c2ccc(OCCCO)cc12`, for which the outcome in the series on HepG2 [5] was Active. In addition, the “inhibition (INH)” value is “Active” in series [6], “Active” in series [2] and “Dose-dependent effect” in series [7]. Besides, in series [1], the Activity entry is on record as “Not Active”. For the same compound, the IC50 in series [7] was determined as 14 µM.

On to `Cc1c(-c2ccc(O)cc2)[nH]c2ccc(OCCO)cc12`, for which the Activity result in series [1] was “Not Active”. The “inhibition (INH)” value in series [2] was “Active”.

As for `Cc1c(-c2ccc(OS(=O)(=O)[O-])cc2)[nH]c2ccc(OCCCOS(=O)(=O)[O-])cc12.[Na+].[Na+]`, in series [1], the Activity result is recorded as “Not Active”. Moreover, in series [2], the “inhibition (INH)” value is “Not Active”.

Turning to `CCCn1c(-c2ccc(O)c(O)c2)c(C)c2cc(O)ccc21`, the “inhibition (INH)” value in series [2] was “Active”. Moreover, in the series on HepG2 [3], the Activity entry is “Toxic”.

Take `CO[C@H]1/C=C/O[C@@]2(C)Oc3c(C)c(O)c4c(O)c(c5c(nc6cc(C)ccn65)c4c3C2=O)NC(=O)/C(C)=C\C=C\[C@H](C)[C@H](O)[C@@H](C)[C@@H](O)[C@@H](C)[C@H](OC(C)=O)[C@@H]1C` [RIFAXIMIN]: the outcome in series [1] was Active.

For the compound `O=c1oc2cc(O)ccc2c2oc3cc(O)ccc3c12` [COUMESTROL], the IC50 in series [8] was 12 µM.

With `COc1ccc2c(c1)c(C)c(-c1ccc(OC)c(OC)c1)n2C`, the “inhibition (INH)” value in series [2] is given as “Active”. Moreover, in the series with HepG2 [3], the Activity entry is “Toxic”.

For `Cc1c(-c2ccc(OS(=O)(=O)[O-])c(OS(=O)(=O)[O-])c2)[nH]c2ccc(OCCCOS(=O)(=O)[O-])cc12.[Na+].[Na+].[Na+]`, the Activity result in series [1] was “Not Active”. The “inhibition (INH)” value in series [2] is “Not Active”.

Consider `Cc1c(-c2ccc(O)cc2)[nH]c2ccc(OCCCO)cc12`, for which the Activity result in series [1] is on record as “Not Active”. Moreover, in series [2], the “inhibition (INH)” value is “Active”.
